Data taken from ChEMBL document CHEMBL4823286, “Synthesis and evaluation of novel 2,4-diaminopyrimidines bearing a sulfoxide moiety as anaplastic lymphoma kinase (ALK) inhibition agents” (Bioorg Med Chem Lett, 2021).
pIC50: −log10 of the molar value.

Experiments:
NCI-H2228 [1] = test: Antiproliferative activity against human NCI-H2228 cells assessed as inhibition of cell proliferation measured by CCK8 assay; type: functional, cell-based
Summary of the method: (§1)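 Cell proliferation inhibition; IC50 given as mean ± SD of three independent experiments.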

BaF3 = test: Antiproliferative activity against mouse BaF3 cells overexpressing ALK assessed as inhibition of cell proliferation measured by CCK8 assay; type: functional, cell-based; summary of the method: as §1
NCI-H2228 [2] = test: Induction of apoptosis in human NCI-H2228 cells assessed as late apoptotic cells at 25 nM measured after 48 hrs by Annexin V-FITC/PI staining based flow cytometry assay (reference value: 0.23%); type: functional
Summary of the method: (§2)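 After 24 h or 48 h exposure (5, 25, 50 nM; DMSO 0.01% control), NCI-H2228 cells were harvested, double-stained with Annexin V-FITC and PI and run on flow cytometry. Stage percentages quantified by software; three experiments, representative shown.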

NCI-H2228 [3] = test: Induction of apoptosis in human NCI-H2228 cells assessed as early apoptotic cells at 25 nM measured after 48 hrs by Annexin V-FITC/PI staining based flow cytometry assay (reference value: 1.58%); type: functional; summary of the method: as §2
NCI-H2228 [4] = test: Induction of apoptosis in human NCI-H2228 cells assessed as viable cells at 25 nM measured after 24 hrs by Annexin V-FITC/PI staining based flow cytometry assay (reference value: 95.6%); type: functional; conditions: read-out: Activity; summary of the method: as §2
NCI-H2228 [5] = test: Induction of apoptosis in human NCI-H2228 cells assessed as necrotic cells at 25 nM measured after 48 hrs by Annexin V-FITC/PI staining based flow cytometry assay (reference value: 2.88%); type: functional; summary of the method: as §2
NCI-H2228 [6] = test: Induction of apoptosis in human NCI-H2228 cells assessed as early apoptotic cells at 25 nM measured after 24 hrs by Annexin V-FITC/PI staining based flow cytometry assay (reference value: 2.18%); type: functional; summary of the method: as §2
NCI-H2228 [7] = test: Induction of apoptosis in human NCI-H2228 cells assessed as necrotic cells at 25 nM measured after 24 hrs by Annexin V-FITC/PI staining based flow cytometry assay (reference value: 0.21%); type: functional; summary of the method: as §2
NCI-H2228 [8] = test: Induction of apoptosis in human NCI-H2228 cells assessed as late apoptotic cells at 25 nM measured after 24 hrs by Annexin V-FITC/PI staining based flow cytometry assay (reference value: 2.02%); type: functional; summary of the method: as §2
NCI-H2228 [9] = test: Induction of apoptosis in human NCI-H2228 cells assessed as viable cells at 25 nM measured after 48 hrs by Annexin V-FITC/PI staining based flow cytometry assay (reference value: 95.3%); type: functional; conditions: read-out: Activity; summary of the method: as §2

Row | pIC50 (NCI-H2228 [1]) | pIC50 (BaF3) | Compound | further results
1 | 6.47 | 7.10 | CC[S+]([O-])c1cc(F)ccc1Nc1nc(Nc2ccc(N3CCC(N(C)C)CC3)cc2OC)ncc1Cl (stereo unspecified) | 
2 | 6.98 | 7.31 | CC[S+]([O-])c1cc(F)ccc1Nc1nc(Nc2ccc(N3CCN(C)CC3)cc2OC)ncc1Cl (stereo unspecified) | 
3 | 6.15 | 7.07 | CC[S+]([O-])c1cc(F)ccc1Nc1nc(Nc2ccc(N3CCN(C(C)=O)CC3)cc2OC)ncc1Cl (stereo unspecified) | 
4 | 7.32 | 7.33 | CCC(=O)Nc1cc(Nc2ncc(Cl)c(Nc3ccc(F)cc3[S+]([O-])CC)n2)c(OC)cc1N(C)CCN(C)C (stereo unspecified) | 
5 | 7.07 | 7.46 | CC[S+]([O-])c1cc(F)ccc1Nc1nc(Nc2ccc(N(C)CCN(C)C)cc2OC)ncc1Cl (stereo unspecified) | 

The next lines start with the compound.

Row | Compound | pIC50 (NCI-H2228 [1]) | pIC50 (BaF3) | further results
6 | COc1cc(N2CCC(N3CCN(C)CC3)CC2)ccc1Nc1ncc(Cl)c(Nc2ccccc2P(C)(C)=O)n1 [BRIGATINIB] | 7.51 | 8.07 | Activity (NCI-H2228 [2]): 31%; Activity (NCI-H2228 [3]): 12.7%; viability at 0.025 µM (NCI-H2228 [4]): 81.9%; Activity (NCI-H2228 [5]): 4.32%; Activity (NCI-H2228 [6]): 14.4%; Activity (NCI-H2228 [7]): 0.2%; Activity (NCI-H2228 [8]): 3.47%; viability at 0.025 µM (NCI-H2228 [9]): 52%
7 | CC[S+]([O-])c1cc(F)ccc1Nc1nc(Nc2ccc(N3CCCN(C)CC3)cc2OC)ncc1Cl (stereo unspecified) | 7.19 | 7.57 | 
8 | CC[S+]([O-])c1cc(Cl)ccc1Nc1nc(Nc2ccc(N3CCN(C)CC3)cc2OC)ncc1Cl (stereo unspecified) | 6.87 | 6.89 | 
9 | COc1cc(N2CCN(C)CC2)ccc1Nc1ncc(Cl)c(Nc2ccccc2[S+]([O-])C(C)C)n1 (stereo unspecified) | 7.08 | 7.49 | 
